From ChEMBL document CHEMBL1141843, “Sesquiterpene esters from Celastrus orbiculatus and their structure-activity relationship on the modulation of multidrug resistance” (J Nat Prod, 1999)

Legend:
KB-V1 [1] = test: Reversal of P-glycoprotein-mediated multidrug resistance assessed as ratio of vinblastine IC50 for drug-resistant human KB-V1 cells to vinblastine IC50 for human drug-sensitive KB-3-1 cells at 10 uM after 48 hrs by SRB method; format: cell-based
Outline: (§1)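 KB-3-1 and resistant KB-V1 cells seeded overnight, then treated for 48 h with a concentration range of adriamycin, vinblastine or taxol plus 10 μM modulator. Growth read by SRB at 570 nm and IC50 taken against vehicle controls. Relative resistance = IC50 in KB-V1 / IC50 in KB-3-1.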

KB-V1 [2] = test: Reversal of P-glycoprotein-mediated multidrug resistance assessed as ratio of taxol IC50 for drug-resistant human KB-V1 cells to taxol IC50 for human drug-sensitive KB-3-1 cells at 10 uM after 48 hrs by SRB method; format: cell-based; outline: as §1
[3] = Cytotoxicity against human KB31 cells after 48 hrs by SRB method; format: functional, cell-based; details: KB 3-1, 48 h
Outline: (§2)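 KB-3-1 and KB-V1 cells grown in DMEM with 2 mM L-glutamine and 10% heat-inactivated FCS at 37 °C, 5% CO2. KB-V1 kept under VLB. 2.5-5.0×10^3 cells/well seeded in 5% FCS medium, attached overnight, then exposed to compound for 48 h. Vehicle was DMSO or MeOH, final <0.5%. Read by SRB: TCA fixation, 0.4% SRB stain, Tris solubilization, absorbance at 570 nm. Mean ± S.D. of two experiments.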

[4] = Cytotoxicity against vinblastine resistant human KBV1 cells after 48 hrs by SRB method; format: functional, cell-based; details: KB-V1, 48 h; outline: as §2
[5] = Cytotoxicity against vinblastine resistant human KBV1 cells after 48 hrs in presence of 100 nM vinblastine by SRB method; format: functional, cell-based; details: KB-V1, 48 h; outline: as §2
KB-V1 [6] = test: Reversal of P-glycoprotein-mediated multidrug resistance assessed as ratio of IC50 for human KB-V1 cells to IC50 for human KB-V1 cells in presence of 100 nM vinblastine; format: cell-based
Outline: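 KB-V1 cells given compound alone or with 100 nM vinblastine for 48 h. Growth read by SRB at 570 nm and IC50 taken against vehicle controls. Enhancement factor = IC50 in KB-V1 without VLB / IC50 with VLB. Mean ± S.D. of two experiments.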

KB-V1 [7] = test: Reversal of P-glycoprotein-mediated multidrug resistance assessed as ratio of adriamycin IC50 for drug-resistant human KB-V1 cells to adriamycin IC50 for human drug-sensitive KB-3-1 cells at 10 uM after 48 hrs by SRB method; format: cell-based; outline: as §1

## CC(=O)O[C@H]1C[C@@H](C)[C@]23OC(C)(C)[C@H](C[C@H](OC(=O)c4ccccc4)[C@]2(C)[C@H]1OC(C)=O)[C@H]3OC(=O)c1ccco1 [ORBICULIN E]
KB-V1 [1]
  Ratio IC50: 1.6
KB-V1 [2]
  Ratio IC50: 2.6
[3]
  IC50: 28.3 µM
[4]
  IC50: 33.1 µM
[5]
  IC50: 500 nM
KB-V1 [6]
  Ratio IC50: 66.2
KB-V1 [7]
  Ratio IC50: 1.8

## CC(=O)OC[C@]12[C@@H](OC(=O)c3ccccc3)C[C@@H]3[C@@H](OC(C)=O)[C@]1(OC3(C)C)[C@H](C)C[C@H](OC(=O)c1ccccc1)[C@@H]2OC(C)=O
KB-V1 [1]
  Ratio IC50: 2.7
KB-V1 [2]
  Ratio IC50: 3.9
[3]
  IC50: 27.3 µM
[4]
  IC50: 28.6 µM
[5]
  IC50: 500 nM
KB-V1 [6]
  Ratio IC50: 57.2
KB-V1 [7]
  Ratio IC50: 1.4

## CC(=O)O[C@H]1CC[C@@H](C)[C@]23OC(C)(C)[C@H](C[C@H](OC(=O)c4ccccc4)[C@]12C)[C@H]3OC(=O)c1ccccc1
[3]
  IC50: 10.5 µM
[4]
  IC50: 12.3 µM
[5]
  IC50: 1900 nM
KB-V1 [6]
  Ratio IC50: 6.4

## CC(=O)O[C@H]1C[C@@H](C)[C@]23OC(C)(C)[C@H](C[C@H](OC(=O)c4ccccc4)[C@]2(C)[C@H]1OC(C)=O)[C@H]3OC(=O)c1ccccc1 [ORBICULIN A]
KB-V1 [1]
  Ratio IC50: 0.9
KB-V1 [2]
  Ratio IC50: 1.2
[3]
  IC50: 31.6 µM
[4]
  IC50: 32 µM
[5]
  IC50: 400 nM
KB-V1 [6]
  Ratio IC50: 80
KB-V1 [7]
  Ratio IC50: 3

## CC(=O)O[C@H]1C[C@@H](C)[C@]23OC(C)(C)[C@H](C[C@H](OC(=O)c4ccccc4)[C@]2(C)[C@H]1OC(C)=O)[C@H]3OC(C)=O
KB-V1 [1]
  Ratio IC50: 2.3
KB-V1 [2]
  Ratio IC50: 3.7
[3]
  IC50: 41.3 µM
[4]
  IC50: 34.8 µM
[5]
  IC50: 400 nM
KB-V1 [6]
  Ratio IC50: 87
KB-V1 [7]
  Ratio IC50: 8.3

## CC(=O)OC[C@@]12[C@@H](OC(C)=O)CC[C@@H](C)[C@]13OC(C)(C)[C@H](C[C@@H]2OC(=O)c1ccccc1)[C@H]3OC(C)=O
KB-V1 [1]
  Ratio IC50: 12.9
KB-V1 [2]
  Ratio IC50: 10
[3]
  IC50: 85.3 µM
[4]
  IC50: 79.4 µM
[5]
  IC50: 1000 nM
KB-V1 [6]
  Ratio IC50: 79.4
KB-V1 [7]
  Ratio IC50: 5.5

## CC(=O)O[C@H]1[C@@H](OC(=O)c2ccco2)C[C@@H](C)[C@]23OC(C)(C)[C@H](C[C@H](OC(=O)c4ccccc4)[C@]12C)[C@H]3OC(=O)c1ccco1 [ORBICULIN F]
KB-V1 [1]
  Ratio IC50: 8.9
KB-V1 [2]
  Ratio IC50: 11
[3]
  IC50: 32.4 µM
[4]
  IC50: 39.3 µM
[5]
  IC50: 1100 nM
KB-V1 [6]
  Ratio IC50: 35.7
KB-V1 [7]
  Ratio IC50: 4.4

## CC(=O)O[C@H]1CC[C@@H](C)[C@]23OC(C)(C)[C@H](C[C@H](OC(=O)c4ccco4)[C@]12C)[C@H]3OC(=O)c1ccccc1 [ORBICULIN C]
[3]
  IC50: 8.6 µM
[4]
  IC50: 9.6 µM
[5]
  IC50: 1000 nM
KB-V1 [6]
  Ratio IC50: 9.6

## CC(=O)O[C@H]1[C@@H](OC(=O)c2ccccc2)C[C@@H](C)[C@]23OC(C)(C)[C@H](C[C@H](OC(=O)c4ccccc4)[C@]12C)[C@H]3OC(=O)c1ccccc1 [ORBICULIN G]
KB-V1 [1]
  Ratio IC50: 168
KB-V1 [2]
  Ratio IC50: 143
[3]
  IC50: 26.4 µM
[4]
  IC50: 28.6 µM
[5]
  IC50: 4800 nM
KB-V1 [6]
  Ratio IC50: 5.9
KB-V1 [7]
  Ratio IC50: 153

## CC(=O)O[C@H]1CC[C@@H](C)[C@]23OC(C)(C)[C@H](C[C@H](OC(=O)c4ccccc4)[C@]12C)[C@H]3OC(=O)c1ccco1 [ORBICULIN B]
[3]
  IC50: 268 µM
[4]
  IC50: 246 µM
[5]
  IC50: 19600 nM
KB-V1 [6]
  Ratio IC50: 12.5

## CC(=O)O[C@H]1CC[C@@H](C)[C@]23OC(C)(C)[C@H](C[C@H](OC(=O)c4ccco4)[C@]12C)[C@H]3OC(=O)c1ccco1 [ORBICULIN D]
[3]
  IC50: 16.8 µM
[4]
  IC50: 17.8 µM
[5]
  IC50: 1200 nM
KB-V1 [6]
  Ratio IC50: 14.8
